From ChEMBL document CHEMBL1287789, “4-deoxy-4-fluoro-xyloside derivatives as inhibitors of glycosaminoglycan biosynthesis” (Bioorg Med Chem Lett, 2010)
Calls of active or inactive are those of the source. The rule behind the calls is not given here.

What was measured:
Bos taurus [1] = organism: Bos taurus; experiment: Inhibition of glycosaminoglycan biosynthesis in BLMVEC assessed as [3H]glucosamine incorporation at 300 uM after 24 hrs by liquid scintillation counting; format: functional
In short: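 Cells seeded at 2 × 10⁵/well and grown 24 h at 37 °C, then switched to DMEM with 1 mM glucose and 10% dialyzed FBS. Treated 24 h with 300 µM compound (from 30 mM DMSO stock) or DMSO alone, with ³H-glucosamine. Pronase digest overnight at 37 °C; GAGs bound to DEAE-Sepharose, washed at pH 6.0 with 0.1 M NaCl, eluted with 1 M NaCl; eluate radioactivity by scintillation counting.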

[2] = Cytotoxicity against BLMVEC assessed as cell viability at <=300 uM after 24 hrs by celltiter blue assay; set-up: species or system Bos taurus; conditions: cattle
In short: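 Bovine lung microvascular endothelial cells seeded at 2.5 × 10⁴ cells/well in duplicate, Ham's F-12 with 10% FBS. Exposed to DMSO (control) or compound at 0.1, 0.3 and 1.0 mM for 24 h at 37 °C; 3% H₂O₂ as control. CellTiter-Blue added for 2 h, stopped with 3% SDS, fluorescence read at ex 560/em 590 nm.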

Bos taurus [3] = organism: Bos taurus; experiment: Inhibition of glycosaminoglycan biosynthesis in BLMVEC assessed as [3H]-labeled-GAG chains by anion exchange chromatography; format: functional; conditions: dose or concentration not given here
In short: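 ³H-glucosamine-labelled GAG chains from cells given 300 µM compound or DMSO for 24 h were run on DEAE-HPLC. Elution over 80 min with a 0.2–1 M NaCl linear gradient, monitored by an in-line radiometric detector; heparan sulfate and chondroitin sulfate resolved as separate peaks between 20 and 50 min.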

Compound | inhibition (Bos taurus [1]) | Activity [2] | inhibition (Bos taurus [3])
O[C@@H]1[C@@H](O)[C@H](n2cc(COc3ccc(F)cc3)nn2)OC[C@H]1F | Active | Non-toxic | –
O=[N+]([O-])c1ccc(OCc2cn([C@H]3OC[C@@H](F)[C@H](O)[C@H]3O)nn2)cc1 | 80% | Non-toxic | 80%
O[C@@H]1[C@@H](O)[C@H](n2cc(COCc3ccc4ccccc4c3)nn2)OC[C@H]1F | inactive | Non-toxic | –
O[C@@H]1[C@@H](O)[C@@H](n2cc(-c3ccc4ccccc4c3)nn2)OC[C@H]1F | Active | Non-toxic | –
O=[N+]([O-])c1ccc(OCc2cn([C@@H]3OC[C@@H](F)[C@H](O)[C@H]3O)nn2)cc1 | 80% | Non-toxic | 80%
O[C@@H]1[C@@H](O)[C@@H](n2cc(COc3ccc(F)cc3)nn2)OC[C@H]1F | Active | Non-toxic | –
O[C@@H]1[C@@H](O)[C@@H](n2cc(COCc3ccc4ccccc4c3)nn2)OC[C@H]1F | Active | Non-toxic | –
